What was measured:
Mus musculus [1] = experiment: Inhibition of mescaline effects in mice following p.o. administration.; type: functional; conditions: po
In short: (§1)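 In mice, antagonism of mescaline-induced effects was tested after oral administration. Potency is an ED50 in mg/kg, calculated as free base weight.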

Mus musculus [2] = experiment: Antimescaline activity in the mouse (administered po); type: functional; in short: as §1
Mus musculus [3] = experiment: Ability to block the aggressive behavior caused by prolonged isolation in mouse (administered po); type: functional
In short: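 Mice were made aggressive by prolonged isolation. The compound was given orally, and blockade of the aggressive behavior was scored. ED50 is in mg/kg, expressed as free base weight.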

Rattus norvegicus [4] = experiment: In vivo antagonism of compound determined by the ability to inhibit 5-HTP-induced head twitch in rat (administered po); type: functional
In short: (§2)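 In rats, head twitches were induced with 5-hydroxytryptophan as an in vivo read-out of 5HT2 antagonism. The compound was dosed po, and inhibition of twitching gave an ED50 (mg/kg, free base weight).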

Mus musculus [5] = species: Mus musculus; experiment: Ability to block the aggressive behavior caused by prolonged isolation in mouse; type: functional
In short: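 Mice made aggressive by prolonged isolation; compounds dosed orally (po); blocking of aggressive behaviour scored and ED50 derived in mg/kg, expressed as free base weight; values averaged from three measurements, some single measurements.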

[6] = target: Sigma non-opioid intracellular receptor 1 (Cavia porcellus) (UniProt Q60492); experiment: Binding affinity for sigma receptor of guinea pig whole brain using [3H]-SKF- 100047 radioligand
Rattus norvegicus [7] = experiment: In vivo 5-HT2 antagonism of 5-HTP-induced head twitch in rat; type: functional
In short: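 Rats given 5-hydroxytryptophan (5HTP) to induce head twitches, a read-out of in vivo 5HT2 antagonism; compounds given orally (po); ED50 in mg/kg as free base weight; values averaged from three measurements, some single measurements.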

Rattus norvegicus [8] = experiment: In vivo activity of 5-HTP-induced head twitch in rat as a measure of 5-HT2 antagonism; type: functional; in short: as §2

Chain of Sigma non-opioid intracellular receptor 1 (Cavia porcellus) (Q60492 whole entry, looked up): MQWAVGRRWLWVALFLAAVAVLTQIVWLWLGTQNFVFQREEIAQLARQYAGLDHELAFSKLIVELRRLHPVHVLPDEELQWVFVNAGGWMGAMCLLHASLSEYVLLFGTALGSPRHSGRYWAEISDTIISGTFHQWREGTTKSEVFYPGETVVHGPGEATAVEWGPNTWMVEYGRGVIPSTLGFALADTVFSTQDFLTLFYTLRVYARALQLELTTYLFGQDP

Br.O=C1c2ccccc2CCC1C1CCN(CC2CC2)CC1 (configuration not stated) gave an ED50 (Mus musculus [1]) greater than 10 mg/kg.
Work on Br.CC(C1CC1)N1CCC(C2CCc3ccccc3C2=O)CC1 (configuration not stated) yielded an ED50 (Mus musculus [2]) greater than 30 mg/kg.
Work on O=C1c2ccc(Cl)cc2CCC12CCN(CCc1ccccc1)CC2 yielded an ED50 (Mus musculus [1]) of 10 mg/kg.
With COc1ccc(CN2CCC3(CCc4ccccc4C3=O)CC2)cc1.Cl the ED50 (Mus musculus [2]) was greater than 10 mg/kg.
Work on OC1CCc2ccccc2C12CCN(CCc1ccccc1)CC2 (configuration not stated) yielded an ED50 (Mus musculus [1]) greater than 30 mg/kg.
O=C(O)CC(O)C(=O)O.O=C1c2ccccc2CCC12CCN(Cc1ccc(C(F)(F)F)cc1)CC2 was tested, and the ED50 (Mus musculus [2]) was greater than 10 mg/kg.
O=C1CCc2ccccc2C12CCN(CCc1ccccc1)CC2 gave an ED50 (Mus musculus [1]) greater than 30 mg/kg.
In the case of O=C1c2ccc(F)cc2CCC1C1CCN(CCc2ccccc2)CC1 (configuration not stated), the ED50 (Mus musculus [2]) is reported as 1.9 mg/kg.
For Br.O=C1c2ccccc2CCC1C1CCN(CCc2ccccc2)CC1 (configuration not stated), the ED50 (Mus musculus [2]) was 6.4 mg/kg.
In the case of Cl.O=C1c2cccc(F)c2CCC1C1CCN(CCc2ccccc2)CC1 (configuration not stated), the ED50 (Mus musculus [1]) is reported as 6.8 mg/kg.
Work on O=C1c2ccc(F)cc2CCC1C1CCN(Cc2ccccc2)CC1 (configuration not stated) yielded an ED50 (Mus musculus [1]) greater than 10 mg/kg.
Cl.O=C1c2ccccc2CCC12CCN(Cc1ccc([N+](=O)[O-])cc1)CC2 showed an ED50 (Mus musculus [1]) greater than 10 mg/kg.
Work on Cl.O=C1c2ccccc2CCC12CCN(Cc1ccc(F)cc1)CC2 yielded an ED50 (Mus musculus [2]) greater than 10 mg/kg.
Cl.O=C1c2ccccc2CCC1C1CCN(Cc2ccccc2)CC1 (configuration not stated) showed an ED50 (Mus musculus [1]) of 4.5 mg/kg.
With CN1CCC2(CCc3ccccc3C2=O)CC1.Cl the ED50 (Mus musculus [1]) was greater than 10 mg/kg.
For Cc1ccc(CN2CCC(C3CCc4ccccc4C3=O)CC2)cc1.O (configuration not stated), the ED50 (Mus musculus [1]) was greater than 10 mg/kg.
Cl.O=C1c2ccc(Cl)cc2CCC1C1CCN(CCc2ccccc2)CC1 (configuration not stated) gave an ED50 (Mus musculus [1]) of 5.4 mg/kg.
c1ccc(CN2CCC3(CCCc4ccccc43)CC2)cc1 gave an ED50 (Mus musculus [2]) greater than 30 mg/kg, an ED50 (Mus musculus [3]) greater than 30 mg/kg and an ED50 (Rattus norvegicus [4]) greater than 30 mg/kg.
CC(C)(C)c1ccc(CN2CCC3(CCc4ccccc4C3=O)CC2)cc1.Cl gave an ED50 (Mus musculus [1]) greater than 10 mg/kg.
Compound CC(C)(C)c1ccc(CN2CCC(C3CCc4ccccc4C3=O)CC2)cc1 (configuration not stated) has an ED50 (Mus musculus [2]) greater than 10 mg/kg.
C[C@@H]1CN(CCCn2c3ccccc3c3ccccc32)C[C@H](C)N1 [RIMCAZOLE] showed an ED50 (Mus musculus [2]) of 22 mg/kg and an ED50 (Mus musculus [5]) of 48 mg/kg.
In the case of COc1ccc2c(c1)CCC(C1CCN(CCc3ccccc3)CC1)C2=O (configuration not stated), the ED50 (Mus musculus [1]) is reported as 6.5 mg/kg.
Work on Br.O=C(CC1CCN(CC2CC2)CC1)c1ccc(F)cc1 yielded an ED50 (Mus musculus [2]) of 0.35 mg/kg, a Ki [6] of 10 nM and an ED50 (Rattus norvegicus [7]) of 1.8 mg/kg. For the same compound, the ED50 (Mus musculus [5]) was 1.9 mg/kg.
O=C(O)CC(O)C(=O)O.O=C1c2ccccc2CCC12CCN(Cc1ccc3ccccc3c1)CC2 was tested, and the ED50 (Mus musculus [1]) was greater than 10 mg/kg.
O=C(O)/C=C/C(=O)O.O=C1c2c(F)cc(F)cc2CCC12CCN(CCc1ccccc1)CC2 showed an ED50 (Mus musculus [1]) greater than 10 mg/kg.
In the case of Cl.O=C1c2ccccc2CCC12CCN(CC1CCCCC1)CC2, the ED50 (Mus musculus [1]) is reported as greater than 10 mg/kg.
For Cl.O=C(CCCN1CCC2(CCc3ccccc3C2=O)CC1)c1ccc(F)cc1, the ED50 (Mus musculus [1]) was 0.65 mg/kg.
Work on Cl.O=C1c2ccccc2CCC12CCN(Cc1ccccc1)CC2 yielded an ED50 (Mus musculus [1]) greater than 10 mg/kg.
For Cl.O=C1c2ccccc2CCC1C1CCN(Cc2ccc(F)cc2)CC1 (configuration not stated), the ED50 (Mus musculus [2]) was 10 mg/kg.
Work on Cl.O=C1c2ccccc2CCC12CCN(CCc1ccccc1)CC2 yielded an ED50 (Mus musculus [1]) of 10 mg/kg, an ED50 (Rattus norvegicus [7]) of 10 mg/kg and an ED50 (Mus musculus [5]) of 30 mg/kg.
Compound Cl.OC1c2ccccc2CCC12CCN(CCc1ccccc1)CC2 (configuration not stated) has an ED50 (Mus musculus [1]) of 0.064 mg/kg, an ED50 (Rattus norvegicus [8]) of 0.07 mg/kg and an ED50 (Mus musculus [5]) of 10 mg/kg.
With Cl.O=C1c2ccccc2CCC1C1CCN(Cc2ccc(C(F)(F)F)cc2)CC1 (configuration not stated) the ED50 (Mus musculus [2]) was greater than 10 mg/kg.

— ChEMBL document CHEMBL1127316, “Piperidinyltetralin sigma ligands” (J Med Chem, 1994)
